Measurements taken from ChEMBL document CHEMBL2406927, “Inhibitory effect of resveratrol dimerized derivatives on nitric oxide production in lipopolysaccharide-induced RAW 264.7 cells” (Bioorg Med Chem Lett, 2013).
Activity calls are given as the source filed them. The calls are words filed in the database; no cut-off is given here.

Key:
[1] = system: RAW264.7; test: Antiinflammatory activity in mouse RAW264.7 cells assessed as inhibition of LPS-induced NO production treated 2 hrs before LPS challenge measured after 24 hrs; assay type: functional, cell-based
How it was run: (§1)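 Cells were pretreated with compound for 2 h before LPS (1 μg/mL), then incubated 24 h. NO production was determined by nitrite/nitrate assay and expressed as a percentage of LPS-stimulated cells (means, SEM). IC50 is the concentration giving 50% inhibition of NO production. Data come from at least three independent experiments, each run in duplicate.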

[2] = system: RAW264.7; test: Antiinflammatory activity in mouse RAW264.7 cells assessed as LPS-induced NO production at 10 uM treated 2 hrs before LPS challenge measured after 24 hrs
[3] = system: RAW264.7; test: Antiinflammatory activity in mouse RAW264.7 cells assessed as inhibition of LPS-induced iNOS expression at 10 uM after 24 hrs by Western blot analysis; assay type: functional, cell-based
How it was run: (§2)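 Western blot quantitation of iNOS protein, with β-actin as loading control. RAW 264.7 cells were given a 2 h compound pretreatment (5–20 μM), then 1 μg/mL LPS for 24 h. Data come from at least three independent experiments, each performed in duplicate.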

[4] = system: RAW264.7; test: Antiinflammatory activity in mouse RAW264.7 cells assessed as inhibition of IL-1beta release at 10 uM after 24 hrs by ELISA; assay type: functional, cell-based
How it was run: (§3)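 RAW 264.7 cells were preincubated 2 h with compound (5–20 μM), then stimulated with LPS (1 μg/mL) for 24 h. IL-1β release was measured by ELISA and compared with LPS-stimulated and unstimulated cells. Data come from at least three independent experiments, each run in duplicate.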

[5] = system: RAW264.7; test: Antiinflammatory activity in mouse RAW264.7 cells assessed as inhibition of LPS-induced NO production at 10 uM treated 2 hrs before LPS challenge measured after 24 hrs; assay type: functional; how it was run: as §1
[6] = target: MAP kinase p38 (Mus musculus) (UniProt P47811+O08911+Q9WUI1+Q9Z1B7); test: Inhibition of LPS-induced p38 MAPK phosphorylation in mouse RAW264.7 cells after 45 mins by Western blot analysis; assay type: cell-based
How it was run: (§4)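 Phosphorylation of p38, JNK1/2 and ERK1/2 was detected by Western blot 45 min after LPS stimulation of RAW 264.7 cells. Each phospho-band was quantified against its total kinase as loading control. Data come from at least three independent experiments, each run in duplicate.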

[7] = system: RAW264.7; test: Antiinflammatory activity in mouse RAW264.7 cells assessed as inhibition of LPS-induced IL-1beta release incubated for 2 hrs prior to LPS challenge measured after 24 hrs by ELISA; assay type: functional, cell-based; how it was run: as §3
[8] = target: JNK1/JNK2 (Mus musculus) (UniProt Q91Y86+Q9WTU6); test: Inhibition of LPS-induced JNK1/2 phosphorylation in mouse RAW264.7 cells after 45 mins by Western blot analysis; assay type: cell-based; how it was run: as §4
[9] = system: RAW264.7; test: Antiinflammatory activity in mouse RAW264.7 cells assessed as inhibition of LPS-induced NO production at 20 uM treated 2 hrs before LPS challenge measured after 24 hrs; assay type: functional, cell-based; how it was run: as §1
[10] = system: RAW264.7; test: Antiinflammatory activity in mouse RAW264.7 cells assessed as inhibition of LPS-induced iNOS expression at 20 uM after 24 hrs by Western blot analysis; assay type: functional, cell-based; how it was run: as §2
[11] = system: RAW264.7; test: Cytotoxicity against mouse RAW264.7 cells up to 20 uM; assay type: cell-based
[12] = system: RAW264.7; test: Antiinflammatory activity in mouse RAW264.7 cells assessed as inhibition of LPS-induced iNOS protein expression incubated for 2 hrs prior to LPS challenge measured after 24 hrs by Western blot analysis; assay type: functional, cell-based; how it was run: as §2
[13] = system: RAW264.7; test: Antiinflammatory activity in mouse RAW264.7 cells assessed as inhibition of IL-1beta release at 20 uM after 24 hrs by ELISA; assay type: functional, cell-based; how it was run: as §3
[14] = Mus musculus, RAW264.7, read-out: IC50

Sequence of JNK1/JNK2 (Mus musculus) (Q91Y86 whole entry, looked up): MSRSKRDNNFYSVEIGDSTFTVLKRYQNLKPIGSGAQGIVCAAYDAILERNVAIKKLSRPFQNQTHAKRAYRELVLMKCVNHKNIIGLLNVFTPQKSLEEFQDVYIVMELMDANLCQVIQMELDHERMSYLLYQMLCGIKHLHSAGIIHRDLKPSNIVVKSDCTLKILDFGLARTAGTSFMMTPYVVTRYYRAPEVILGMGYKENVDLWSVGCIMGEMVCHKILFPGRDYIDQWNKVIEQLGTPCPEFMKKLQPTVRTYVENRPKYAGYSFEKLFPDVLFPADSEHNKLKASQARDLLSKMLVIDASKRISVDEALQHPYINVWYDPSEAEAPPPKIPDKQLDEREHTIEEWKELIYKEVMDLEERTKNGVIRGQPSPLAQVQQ
Sequence of JNK1/JNK2 (Mus musculus) (Q9WTU6 whole entry, looked up): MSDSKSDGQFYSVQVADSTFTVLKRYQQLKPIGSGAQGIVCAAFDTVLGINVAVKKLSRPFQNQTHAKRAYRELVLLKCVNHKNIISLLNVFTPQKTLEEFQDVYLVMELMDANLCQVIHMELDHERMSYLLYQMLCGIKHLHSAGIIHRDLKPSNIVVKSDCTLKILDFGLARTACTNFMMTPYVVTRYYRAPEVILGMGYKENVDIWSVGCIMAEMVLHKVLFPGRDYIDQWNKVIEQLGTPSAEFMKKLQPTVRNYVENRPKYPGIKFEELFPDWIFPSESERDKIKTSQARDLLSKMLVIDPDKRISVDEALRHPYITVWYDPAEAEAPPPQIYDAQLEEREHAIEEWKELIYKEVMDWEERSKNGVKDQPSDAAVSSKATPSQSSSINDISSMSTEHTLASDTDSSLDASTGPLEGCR

Row | SMILES | IC50 [1, 14] | NO production % at 10 µM [2] | further results
1 | COc1cc(OC)cc([C@@H]2C(=O)c3cc(OC)cc(OC)c3[C@H]2c2ccccc2)c1 | 27.1 µM | 66% | 
2 | COc1ccc(CSC2c3cc(OC)cc(OC)c3[C@@H](c3ccc(OC)cc3)[C@@H]2c2cc(OC)cc(OC)c2)cc1 (stereo not given in full) | 12.5 µM | 70.5% | 
3 | COc1ccc([C@@H]2c3c(OC)cc(OC)cc3/C(=C/c3ccc(Cl)cc3)[C@H]2c2cc(OC)cc(OC)c2)cc1 | > 200 µM | 90.7% | 
4 | COc1ccc([C@@H]2c3c(OC)cc(OC)cc3C(SCc3ccccc3)[C@H]2c2cc(OC)cc(OC)c2)cc1 (stereo not given in full) | > 200 µM | 78.1% | 
5 | Oc1ccc([C@@H]2c3c(O)cc(O)cc3[C@H]3[C@H](c4ccc(O)cc4)c4c(O)cc(O)cc4[C@@H]23)cc1 (relative stereo) [PALLIDOL] | > 200 µM | 89.3% | 
6 | COc1ccc([C@@H]2c3c(OC)cc(OC)cc3/C(=C/c3ccc(C)cc3)[C@H]2c2cc(OC)cc(OC)c2)cc1 | > 200 µM | 99.2% | 
7 | COc1ccc(CSC2c3cc(OC)cc(OC)c3[C@@H](c3ccccc3)[C@@H]2c2cc(OC)cc(OC)c2)cc1 (stereo not given in full) | > 200 µM | 72.4% | 
8 | COc1ccc(/C=C2/c3cc(OC)cc(OC)c3[C@@H](c3ccc(OC)cc3)[C@@H]2c2cc(OC)cc(OC)c2)cc1 | 6.26 µM | 56.1% | 
9 | C[S+]([O-])c1ccc(-c2nc(-c3ccc(F)cc3)c(-c3ccncc3)[nH]2)cc1 (stereo not given) |  |  | inhibition [3]: Active; inhibition [4]: Active; inhibition [5]: Active
10 | COc1ccc([C@@H]2c3c(OC)cc(OC)cc3/C(=C/c3ccccc3)[C@H]2c2cc(OC)cc(OC)c2)cc1 | > 200 µM | 88.2% | 
11 | COc1cc(OC)cc([C@@H]2C(O)c3cc(OC)cc(OC)c3[C@H]2c2ccccc2)c1 (stereo not given in full) | 3.38 µM | 49.5% | inhibition [6]: Dose-dependent effect; inhibition [7]: Dose-dependent effect; inhibition [1]: Dose-dependent effect; inhibition [8]: Dose-dependent effect; inhibition [9]: Active; inhibition [10]: Active; Activity [11]: Non-toxic; inhibition [12]: Dose-dependent effect; inhibition [13]: Active
12 | COc1cccc(-c2cc(=O)c3ccccc3o2)c1N |  |  | inhibition [3]: inactive; inhibition [4]: inactive; inhibition [5]: inactive
13 | COc1cc(OC)cc([C@@H]2C(O)c3cc(OC)cc(OC)c3[C@H]2c2ccc(F)cc2)c1 (stereo not given in full) |  | 54% | IC50 ([1]; raw264.7): Not Active
14 | COc1ccc(C(O)C2c3cc(OC)cc(OC)c3[C@@H](c3ccccc3)[C@@H]2c2cc(OC)cc(OC)c2)cc1 (stereo not given in full) | 16.5 µM | 67.8% | 
15 | Oc1c2ccccc2c2c3c(cccc13)N=N2 |  |  | inhibition [3]: Active; inhibition [4]: Active; inhibition [5]: Active
16 | Oc1ccc(/C=C2/c3cc(O)cc(O)c3[C@@H](c3ccc(O)cc3)[C@@H]2c2cc(O)cc(O)c2)cc1 |  | 70% | IC50 ([1]; raw264.7): Not Active
17 | COc1ccc([C@@H]2c3c(OC)cc(OC)cc3C(C(O)c3ccccc3)[C@H]2c2cc(OC)cc(OC)c2)cc1 (stereo not given in full) | > 200 µM | 75.4% | 

Row | SMILES | IC50 [1, 14] | NO production % at 10 µM [2] | further results
18 | COc1cc(OC)cc([C@@H]2C(SCc3ccccc3)c3cc(OC)cc(OC)c3[C@H]2c2ccccc2)c1 (stereo not given in full) | > 200 µM | 75.9% | 
19 | COc1cc(OC)cc([C@@H]2C(=O)c3cc(OC)cc(OC)c3[C@H]2c2ccc(F)cc2)c1 | 44.8 µM | 57.4% | 
20 | COc1ccc([C@@H]2c3c(OC)cc(OC)cc3C(SCc3ccc(F)cc3)[C@H]2c2cc(OC)cc(OC)c2)cc1 (stereo not given in full) | > 200 µM | 92.5% | 
21 | O=C1c2cc(O)cc(O)c2[C@@H](c2ccc(O)cc2)[C@@H]1c1cc(O)cc(O)c1 [ISOPAUCIFLORAL F] | > 200 µM | 97.1% | 
22 | COc1ccc([C@@H]2c3c(OC)cc(OC)cc3/C(=C/c3ccc(F)cc3)[C@H]2c2cc(OC)cc(OC)c2)cc1 | > 200 µM | 95.9% | 
23 | COc1ccc([C@@H]2c3c(OC)cc(OC)cc3C(=O)[C@H]2c2cc(OC)cc(OC)c2)cc1 | > 200 µM | 60.9% | 
24 | COc1ccc(/C=C2/c3cc(OC)cc(OC)c3[C@@H](c3ccccc3)[C@@H]2c2cc(OC)cc(OC)c2)cc1 | > 200 µM | 84.3% | 
25 | COc1ccc(C(O)C2c3cc(OC)cc(OC)c3[C@@H](c3ccc(OC)cc3)[C@@H]2c2cc(OC)cc(OC)c2)cc1 (stereo not given in full) | > 200 µM | 77% | 
26 | COc1cc(OC)cc([C@@H]2/C(=C\c3ccccc3)c3cc(OC)cc(OC)c3[C@H]2c2ccccc2)c1 | > 200 µM | 108% | 
27 | COc1ccc([C@@H]2c3c(OC)cc(OC)cc3[C@H]3[C@H](c4ccc(OC)cc4)c4c(OC)cc(OC)cc4[C@@H]23)cc1 | > 200 µM | 80.2% | 
28 | COc1ccc([C@@H]2c3c(OC)cc(OC)cc3C(C(O)c3ccc(F)cc3)[C@H]2c2cc(OC)cc(OC)c2)cc1 (stereo not given in full) | > 200 µM | 81.4% | 
29 | COc1ccc([C@@H]2c3c(OC)cc(OC)cc3C(O)[C@H]2c2cc(OC)cc(OC)c2)cc1 (stereo not given in full) | 7.87 µM | 58.3% | 
30 | COc1ccc([C@@H]2c3c(OC)cc(OC)cc3C(SCc3ccc(Cl)cc3)[C@H]2c2cc(OC)cc(OC)c2)cc1 (stereo not given in full) | > 200 µM | 79.8% | 
31 | COc1ccc([C@@H]2c3c(OC)cc(OC)cc3C(SCc3ccc(C)cc3)[C@H]2c2cc(OC)cc(OC)c2)cc1 (stereo not given in full) | > 200 µM | 86.3% | 
32 | COc1cc(OC)cc([C@@H]2C(C(O)c3ccccc3)c3cc(OC)cc(OC)c3[C@H]2c2ccccc2)c1 (stereo not given in full) | 21.6 µM | 59.5% | 
33 | COc1ccc([C@@H]2c3c(OC)cc(OC)cc3C(C(O)c3ccc(C)cc3)[C@H]2c2cc(OC)cc(OC)c2)cc1 (stereo not given in full) | 26.5 µM | 63.5% | 
34 | COc1ccc([C@@H]2c3c(OC)cc(OC)cc3C(C(O)c3ccc(Cl)cc3)[C@H]2c2cc(OC)cc(OC)c2)cc1 (stereo not given in full) | > 200 µM | 77.5% | 
